Screens deposited in PubChem BioAssay by several laboratories.
Only some compounds are listed: those with a hit (about 5.4% of all), similar ones and a draw of the others.
aSyn 5UTR inh: MLPCN primary screen, SNCA 5' untranslated region; AID 1813, 2009; 300,000 tested, 0.82% active; inhibition, % (tested at 7.5 µM); alpha-synuclein 5'UTR reporter, inhibitor activity; in the data active means inhibition above about 60%; inconclusive means no clear call, values can overlap the other calls;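 further: H4 neuroglioblastoma cells stably carrying SNCA 5'UTR luciferase fusion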
SKKanGAS inh: S. pyogenes SKKanGAS growth inhibitors in kanamycin, primary screen, streptokinase expression inhibitor project, SKKanGAS strain, BacTiter-Glo luminescence | 6 h | inhibition, % at 7.5 µM | 300,000 tested, 1.3% active | AID 1662, 2009;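 active means mean replicate score, as percent of positive control median, at least 50; inconclusive means mean below 50 but one replicate at or above 50; inactive means mean and every replicate below 50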;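 further: strain carries kanamycin resistance gene driven by streptokinase promoter and grows in 40 µg/ml kanamycin; loss of luminescence reflects streptokinase promoter inhibition or plain growth inhibition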
Mdm2-MdmX inh: inhibitors of human Mdm2-MdmX association, primary screen, cell-based, luminescence, split luciferase, SaOS-2, uHTS; Protein Mdm4 (Homo sapiens) + E3 ubiquitin-protein ligase Mdm2 (Homo sapiens), …; SaOS-2 split-luciferase Mdm2/MdmX complementation; inhibition, % at 8 µM; 330,000 tested, 3% active; AID 485346, 2010;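 active means inhibition of at least 50% at 8 µM in the primary screen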
Target sequence (O15151 whole entry, looked up): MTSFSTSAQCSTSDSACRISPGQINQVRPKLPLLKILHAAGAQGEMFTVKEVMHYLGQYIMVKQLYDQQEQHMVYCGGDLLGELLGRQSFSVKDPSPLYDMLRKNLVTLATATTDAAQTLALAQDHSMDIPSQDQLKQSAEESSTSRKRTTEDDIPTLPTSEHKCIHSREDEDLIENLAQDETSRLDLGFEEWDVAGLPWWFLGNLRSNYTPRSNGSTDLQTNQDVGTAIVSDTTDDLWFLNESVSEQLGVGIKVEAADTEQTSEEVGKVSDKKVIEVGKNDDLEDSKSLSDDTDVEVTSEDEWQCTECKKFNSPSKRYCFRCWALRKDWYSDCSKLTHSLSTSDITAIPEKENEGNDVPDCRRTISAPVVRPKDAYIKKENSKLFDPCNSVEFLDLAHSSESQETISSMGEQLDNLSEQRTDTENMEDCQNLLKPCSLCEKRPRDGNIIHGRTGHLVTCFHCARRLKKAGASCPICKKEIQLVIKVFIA
Target sequence (Q00987 whole entry, looked up): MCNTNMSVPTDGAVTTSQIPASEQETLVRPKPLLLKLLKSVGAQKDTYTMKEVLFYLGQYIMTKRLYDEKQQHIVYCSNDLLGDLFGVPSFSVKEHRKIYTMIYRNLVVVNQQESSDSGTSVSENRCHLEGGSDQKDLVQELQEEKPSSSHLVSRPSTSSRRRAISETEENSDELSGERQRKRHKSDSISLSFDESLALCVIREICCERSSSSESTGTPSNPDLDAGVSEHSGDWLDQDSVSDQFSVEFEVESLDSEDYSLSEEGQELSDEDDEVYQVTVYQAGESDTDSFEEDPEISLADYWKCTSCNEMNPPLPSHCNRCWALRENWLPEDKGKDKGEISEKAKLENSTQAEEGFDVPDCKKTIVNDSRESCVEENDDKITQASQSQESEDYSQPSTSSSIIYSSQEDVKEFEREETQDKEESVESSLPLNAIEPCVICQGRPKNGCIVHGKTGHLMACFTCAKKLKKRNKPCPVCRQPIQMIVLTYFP
T cruzi inh: inhibitors of intracellular T. cruzi growth, primary screen, luminescence, NIH3T3 host cells. T. cruzi beta-gal in NIH3T3, 90 h. inhibition, % (test concentration not listed). 300,000 tested, 1.4% active. AID 1885, 2009;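 active means mean inhibition across valid replicates above about 55%, limit read from the data; inconclusive means mean below that limit but half or more replicates reach it; inactive means mean below it, under half of replicates reach it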;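 further: signal also drops with host cell toxicity which is not excluded here; higher percent means less beta-gal luminescence so fewer parasites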
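System – NIH/3T3 host cells with β-galactosidase reporter T. cruzi · Doses – single 50 nL compound addition per well in DMSO · Reagent – 5000 T. cruzi trypomastigotes/well · Medium – Low-serum DMEM with 2% FBS · Timing – ≥90 h infection period, 3 h prior cell attachment · Evaluation – parasite load inhibition, % · Technique – GalScreen luminescence, 60 min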
CSC inhib: cancer stem cell viability inhibitors, primary screen, luminescence; AID 2717, 2010; 300,000 tested, 1.1% active; cancer stem cell-like cells viability; inhibition, % at 7.5 µM; in the data active means inhibition above about 75%; inconclusive means no clear call, values can overlap the other calls; tested in HMLE shEcad cells
Mdm2 MdmX conf: Mdm2-MdmX complex disruptors, retested hits, confirmation, luminescence, single concentration; shares compounds with Mdm2-MdmX inh; Mdm2-MdmX binding, luminescent assay; inhibition, % at 8 µM; 10,000 tested, 55% active; in the data active means inhibition above about 40%
FLuc counter: full-length luciferase signal inhibition, confirmation, counter-screen for Mdm2/MdmX interaction inhibitor project, cell-based, single concentration, SaOS-2; shares compounds with Mdm2-MdmX inh; SaOS-2 full-length luciferase counterscreen, luminescence; inhibition, % at 8 µM; 6,200 tested, 77% active; AID 504607, 2011;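 active means mean inhibition at 8 µM reaching about 37%, which flags the compound as non-specific, limit read from the data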;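 further: p53-null SaOS-2 cells with luciferase driven by a doxycycline-inducible promoter; compound on cells about two nights before reading with doxycycline added after day one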
Large screens that a line does not name were inactive (follow-up assays come after a bar, where shown).

CN1CCN(c2ccc([N+](=O)[O-])c(-n3nc(-c4ccccc4)c4ccccc4c3=O)c2)CC1	none
Cc1cccc2sc(N(CCN3CCOCC3)C(=O)CCS(=O)(=O)c3ccccc3)nc12	Mdm2-MdmX inh 69 | Mdm2 MdmX conf 46 | FLuc counter 68
Cc1cc(OC2CCCCC2)nc(NCc2ccccc2)n1	Mdm2-MdmX inh 50.4 | Mdm2 MdmX conf inactive
Cc1c(C(=O)Nc2nc(-c3ccccn3)cs2)oc2ccccc12	Mdm2-MdmX inh 67, CSC inhib 109 (no result: aSyn 5UTR inh, SKKanGAS inh, T cruzi inh) | Mdm2 MdmX conf 64 | FLuc counter 47
O=c1[nH]c(C2CCN(S(=O)(=O)c3ccc4c(c3)OCCO4)CC2)nc2c1nnn2Cc1c(F)cccc1Cl	Mdm2-MdmX inh 56 | Mdm2 MdmX conf 47 | FLuc counter 59
Cc1c(C)c2ccc(OCC(=O)N3CCN(C(=O)C4COc5ccccc5O4)CC3)cc2oc1=O (stereo unspecified)	none
Cc1ccc2ncc(S(=O)(=O)c3ccccc3)c(N3CCCCC3C)c2c1 (stereo unspecified)	none
CN(C)CCCN(C(=O)CCS(=O)(=O)c1ccccc1)c1nc2cc3c(cc2s1)OCO3	Mdm2-MdmX inh 66.0 | Mdm2 MdmX conf 60.6 | FLuc counter 56.1
c1ccn2cc(-c3ccc4c(c3)OCCO4)nc2c1	aSyn 5UTR inh 98, Mdm2-MdmX inh 50 | Mdm2 MdmX conf inactive
CC1=C/C(=N\NC(=S)Nc2cccnc2)CC(C)(C)C1	none (no result: Mdm2-MdmX inh, CSC inhib)
Cc1cc(NC(=O)CN2C(=O)c3ccccc3S2(=O)=O)no1	none
Cc1cc(C)cc(NC(=O)C(OC(=O)c2sccc2C)c2ccccc2)c1 (stereo unspecified)	none
CSCCC(NC(=O)COc1ccccc1)C(=O)N1CCCCCC1 (stereo unspecified)	none (no result: aSyn 5UTR inh, SKKanGAS inh, T cruzi inh, CSC inhib)
CCCc1cc(-c2ccc3c(c2)COc2c4ccccc4nn2-3)on1	none
COC(=O)C1=C(N)Oc2cc(C)n(CC3CCCO3)c(=O)c2C1c1ccc(Cl)cc1 (stereo unspecified)	none
COC(=O)c1ccn(CC(=O)NC2CCCCC2)n1	none
Cc1cccc(C)c1OCCCCN1CCCCC1	none
O=C(NCc1ccccc1F)C(=O)NCC1CCCN1S(=O)(=O)c1cccs1 (stereo unspecified)	none
Cc1cccc(/C(N)=N/OC(=O)N2c3ccccc3Sc3ccccc32)c1	Mdm2-MdmX inh 64 | Mdm2 MdmX conf inactive
COc1cc(/C=N/NC(=Nc2ccc(C)cc2)c2nc3ccccc3s2)ccc1O	Mdm2-MdmX inh 83 (no result: CSC inhib) | Mdm2 MdmX conf 79 | FLuc counter 51
COc1ccc([C@H]2CC(=O)C=C(c3c(OC)cccc3OC)C2)cc1	Mdm2-MdmX inh 56 (no result: aSyn 5UTR inh, SKKanGAS inh, T cruzi inh) | Mdm2 MdmX conf 53 | FLuc counter 51
Cc1[nH]n(-c2ccccc2)c(=O)c1/C=N/Nc1nncc(-c2ccccc2)n1	aSyn 5UTR inh 91, Mdm2-MdmX inh 88, T cruzi inh 70, CSC inhib 110 | Mdm2 MdmX conf 86 | FLuc counter 55
COc1ccc(C(C)=O)cc1CSc1nnc(-c2ccc(Cl)cc2)n1-c1ccccc1	Mdm2-MdmX inh 63.4 | Mdm2 MdmX conf 48.9 | FLuc counter inactive
CCC(C)C(=O)N1CCc2cc(-c3csc(N)n3)ccc21 (stereo unspecified)	none
CCCC(=O)NC(c1cccs1)c1cc(Cl)c2cccnc2c1O (stereo unspecified)	aSyn 5UTR inh 99, Mdm2-MdmX inh 82, T cruzi inh 78 (no result: SKKanGAS inh) | Mdm2 MdmX conf 69 | FLuc counter inactive
CCN(CC)CCCNC(=O)c1cc2c(-c3ccc(Cl)cc3)nn(C)c2s1	Mdm2-MdmX inh 64.3, CSC inhib 98.1 | Mdm2 MdmX conf inactive
Cc1ccc(/C=C2\SC(=S)N(CCC(=O)NNC(=O)c3ccccc3O)C2=O)cc1	SKKanGAS inh inconclusive, Mdm2-MdmX inh 53.4 | Mdm2 MdmX conf inactive
COc1ccccc1OCC(=O)N1CCN(S(=O)(=O)c2ccc(Cl)cc2)CC1	none (no result: aSyn 5UTR inh, SKKanGAS inh, T cruzi inh, CSC inhib)
COc1ccc(-c2n(Cc3ccccc3)c3ccccc3[n+]2Cc2ccccc2)cc1	Mdm2-MdmX inh 89.4 | Mdm2 MdmX conf 89.2 | FLuc counter inactive
Cc1cc(C)nc(NC(=O)Nc2ccc(F)cc2F)n1	none
CCN(CC)CCN(C(=O)CCS(=O)(=O)c1ccccc1)c1nc2c(C)cc(C)cc2s1	SKKanGAS inh inconclusive, Mdm2-MdmX inh 51 | Mdm2 MdmX conf inactive | FLuc counter 87
CCc1ccc(-c2cc(C)no2)cc1S(=O)(=O)N1CCCN(Cc2ccc(F)cc2)C1	Mdm2-MdmX inh 68 | Mdm2 MdmX conf inactive
CC(C)(C)OC(=O)NCCCC[C@H](NC(=O)c1[nH]cnc1C(=O)Nc1ccc(CNC(=O)OC(C)(C)C)cc1)C(=O)OC(C)(C)C	Mdm2-MdmX inh 87 (no result: aSyn 5UTR inh, SKKanGAS inh, T cruzi inh) | Mdm2 MdmX conf 47 | FLuc counter 75
Cc1ccc(C2(c3ccc(C)cc3)CC2C(=O)Nc2ccc([N+](=O)[O-])cc2O)cc1 (stereo unspecified)	aSyn 5UTR inh 67.2, SKKanGAS inh 105.4, Mdm2-MdmX inh 95.8, T cruzi inh 54.9, CSC inhib 173.6 | Mdm2 MdmX conf 93.1 | FLuc counter 49.0
C#CCOCCOCCOCCNc1nc(N2CCN(C(=O)CCCCCCCCCCNC(=O)Cn3cc(C[C@@H](C)O)nn3)CC2)nc(N2CCN(C(=O)CCCCCCCCCCNC(=O)[C@H](CCCCN)n3cc(C[C@@H](C)CC)nn3)CC2)n1	Mdm2-MdmX inh 93.5, CSC inhib 88.7 (no result: aSyn 5UTR inh, SKKanGAS inh, T cruzi inh) | Mdm2 MdmX conf 54.5 | FLuc counter 54.9
Cc1ccccc1CN1CCN(C2CCC2)CC1CCO (stereo unspecified)	none
CCN(CC)CCNC(=O)CCc1c(C)nc2c(c(C)nn2-c2ccc(C)c(C)c2)c1C	Mdm2-MdmX inh 58 | Mdm2 MdmX conf 44 | FLuc counter 48
CCCCc1nnc(NC(=O)c2ccccc2OCc2c(C)noc2C)s1	none
COc1ccc(CN2CCc3c([nH]c4ccccc34)C2)cc1Br	Mdm2-MdmX inh 69 | Mdm2 MdmX conf inactive
O=C(CN1CCC(C(=O)c2ccc(Cl)cc2)CC1)NC1CCCC1	none
CCOC(=O)c1cnc(Nc2nc3ccccc3o2)nc1C	aSyn 5UTR inh 86, Mdm2-MdmX inh 57 | Mdm2 MdmX conf 58 | FLuc counter 44
CCOC(=O)C1CCN(c2ncnc3c2cnn3C)CC1	none
O=C(COC(=O)c1cncc(Br)c1)NC1CCCC1	none
CCN(C[C@H]1N[C@@](Cc2ccccc2)(C(=O)OC)[C@H]2C(=O)N(Cc3ccccc3)C(=O)[C@@H]12)S(=O)(=O)c1ccc(C(F)(F)F)cc1	none (no result: aSyn 5UTR inh, SKKanGAS inh, T cruzi inh, CSC inhib)
CCOc1cc(/C=C/c2ccc3cccc([N+](=O)[O-])c3n2)cc(Cl)c1O	none
Cc1nnc(NCc2n[nH]c(=O)c3ccccc23)c2ccccc12	Mdm2-MdmX inh 75.5 | Mdm2 MdmX conf inactive
